The record followed here is ChEMBL document CHEMBL1137569, “Pharmacomodulations around the 4-oxo-1,4-dihydroquinoline-3-carboxamides, a class of potent CB2-selective cannabinoid receptor ligands: consequences in receptor affinity and functionality” (J Med Chem, 2007).

The target of experiment [1] is T1, Cannabinoid receptor 2 (Homo sapiens, UniProt P34972). Description: Inhibition of human CB2 receptor expressed in CHO cells. Type of experiment: cell-based.
Experiment [2] addresses T1, Cannabinoid receptor 2. Put plainly: Displacement of [3H]CP-55940 from human CB2 receptor expressed in CHO cells. More on the design: concentration or dose not given beside the values. It counts as cell-based. In outline:
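Competitive radioligand binding on membranes from CHO cells expressing hCB2, with [3H]-CP-55,940 as tracer. Compounds were first screened at 10 µM. Ki at CB2 was then determined for those displacing more than 60% of specific binding.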
(In general: Loss of bound radioactivity is the signal in a displacement assay; it reports binding, not function.)

In experiment [3] the target is T1, Cannabinoid receptor 2. Description: Displacement of [3H]SR-141716A from human CB2 receptor expressed in CHO cells at 10 uM. Type of experiment: cell-based.
The target in experiment [4] is T1, Cannabinoid receptor 2. Put plainly: Activity at human CB2 receptor expressed in CHO cells assessed as stimulated [35S]GTP-gamma-S binding relative to control. Type of experiment: functional, cell-based. On the set-up: concentration or dose not given beside the values.
In experiment [5] the target is Cannabinoid receptor 1 (Homo sapiens) (UniProt P21554). Put plainly: Displacement of [3H]SR-141716A from human CB1 receptor expressed in CHO cells at 10 uM. It counts as cell-based. In short, it runs like this:
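Single-concentration (10 µM) competition screen on membranes from CHO cells expressing hCB1, with [3H]SR-141716A as radioligand. Read-out is percent displacement of the radioligand from its binding site.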

T1 sequence (P34972 whole entry): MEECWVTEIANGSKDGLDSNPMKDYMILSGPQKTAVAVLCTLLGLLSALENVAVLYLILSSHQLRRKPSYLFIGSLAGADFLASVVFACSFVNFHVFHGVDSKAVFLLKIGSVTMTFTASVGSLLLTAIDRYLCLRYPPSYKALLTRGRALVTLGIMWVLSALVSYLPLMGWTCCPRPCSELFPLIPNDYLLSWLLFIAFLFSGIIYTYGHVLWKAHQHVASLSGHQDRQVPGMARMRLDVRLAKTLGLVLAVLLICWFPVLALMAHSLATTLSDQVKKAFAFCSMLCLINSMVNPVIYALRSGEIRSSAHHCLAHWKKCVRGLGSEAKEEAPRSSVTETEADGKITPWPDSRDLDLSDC
Cannabinoid receptor 1 (Homo sapiens), sequence (P21554 whole entry): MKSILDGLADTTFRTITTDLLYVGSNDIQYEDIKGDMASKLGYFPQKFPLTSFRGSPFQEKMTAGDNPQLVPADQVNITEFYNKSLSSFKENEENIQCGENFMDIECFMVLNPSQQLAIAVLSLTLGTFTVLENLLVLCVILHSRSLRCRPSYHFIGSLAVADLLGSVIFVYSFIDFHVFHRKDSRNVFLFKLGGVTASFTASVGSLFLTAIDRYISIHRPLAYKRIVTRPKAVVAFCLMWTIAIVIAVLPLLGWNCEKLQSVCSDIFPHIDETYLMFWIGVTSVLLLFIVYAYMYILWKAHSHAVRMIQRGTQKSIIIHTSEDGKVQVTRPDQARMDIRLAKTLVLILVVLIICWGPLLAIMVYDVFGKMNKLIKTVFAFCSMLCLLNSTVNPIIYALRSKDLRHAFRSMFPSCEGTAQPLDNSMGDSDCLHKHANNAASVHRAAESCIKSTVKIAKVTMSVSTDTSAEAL

Broadly, the Ki is the equilibrium dissociation constant of an inhibitor or competing ligand from its target. The compound `O=C(c1cn(Cc2ccc(F)cc2)c2ccccc2c1=O)c1cccc2ccccc12` displayed a Ki at Cannabinoid receptor 2 [1] of 225 nM. Also, the Activity on Cannabinoid receptor 2 [2] is 112%; at Cannabinoid receptor 2 [3], 70%.

In turn, `CCCCCn1cc(C(=O)NC23CC4CC(C)(CC(C)(C4)C2)C3)c(=O)c2ncccc21` returned a Ki at Cannabinoid receptor 2 [1] of 259 nM. In addition, the Activity at Cannabinoid receptor 2 [2] turned out to be 93.4%; at Cannabinoid receptor 2 [4], 170%.

`CCCCCn1cc(C(=O)NC23CC4CC(C)(CC(C)(C4)C2)C3)c(=O)c2cc(Cl)ccc21`: affinity on Cannabinoid receptor 2 [1] was put at a Ki of 54.6 nM. Further, the Activity on Cannabinoid receptor 2 [2] turned out to be 86.7%; on Cannabinoid receptor 2 [4], 49.6%.

`CCCCCn1c(C)c(C(=O)NC23CC4CC(C)(CC(C)(C4)C2)C3)c(=O)c2ccccc21`: affinity on Cannabinoid receptor 2 [1] was put at a Ki of 200 nM. Besides, the Activity is 96.7% on Cannabinoid receptor 2 [2] and 128% at Cannabinoid receptor 2 [4].

Take `CCCCCn1nc(C(=O)NC23CC4CC(C)(CC(C)(C4)C2)C3)c(=O)c2ccccc21`: the Ki on Cannabinoid receptor 2 [1] was found to be 93 nM. The Activity amounted to 94.6% on Cannabinoid receptor 2 [2] and 109% on Cannabinoid receptor 2 [4].

`CCCCCn1cc(NC(=O)C23CC4CC(CC(C4)C2)C3)c(=O)c2ccccc21` yielded a Ki on Cannabinoid receptor 2 [1] of 25.5 nM. In addition, the Activity at Cannabinoid receptor 2 [2] was determined as 99.9%; at Cannabinoid receptor 2 [4], 120%.

In turn, `CCCCCn1c(-c2ccccc2)c(C(=O)NC23CC4CC(C)(CC(C)(C4)C2)C3)c(=O)c2ccccc21` yielded a Ki at Cannabinoid receptor 2 [1] of 119 nM. Also, the Activity at Cannabinoid receptor 2 [2] stood at 97.2%; on Cannabinoid receptor 2 [4], 27.1%.

At Cannabinoid receptor 2 [1], `CCCCCn1c(-c2ccccc2)c(C(=O)NC23CC4CC(CC(C4)C2)C3)c(=O)c2ccccc21` yielded a Ki of 338 nM. Besides, the Activity on Cannabinoid receptor 2 [2] came out at 94.9%; on Cannabinoid receptor 2 [4], 26.5%.

Regarding `CCCCCn1cc(C(=O)NC23CC4CC(C)(CC(C)(C4)C2)C3)c(=O)c2cnccc21`, the Ki at Cannabinoid receptor 2 [1] stood at 30.9 nM. The values for the Activity on Cannabinoid receptor 2 [2] and at Cannabinoid receptor 2 [4] were 95% and 136%, respectively.

In turn, `CCCCCn1cc(C(=O)NC23CC4CC(C)(CC(C)(C4)C2)C3)c(=S)c2ccccc21` showed a Ki at Cannabinoid receptor 2 [1] of 18.2 nM. Also, the values for the Activity on Cannabinoid receptor 2 [2] and at Cannabinoid receptor 2 [4] were 95.7% and 65.6%, respectively.

On Cannabinoid receptor 2 [1], `CCCCCn1c(C)c(C(=O)NC(C)c2ccccc2)c(=O)c2ccccc21` (single isomer, unassigned; (-)) registered a Ki of 663 nM. For the same compound, the Activity at Cannabinoid receptor 2 [2] is 91.7%; at Cannabinoid receptor 2 [4], 186%.

In the case of `CCCCCn1cc(C(=O)c2cccc3ccccc23)c(=O)c2ccccc21`, at Cannabinoid receptor 2 [1], the Ki worked out at 154 nM. Also, the Activity at Cannabinoid receptor 2 [2] stood at 97%; in experiment [5], 56%.

Compound `CCCCCn1cc(C(=O)NCC23CC4CC(CC(C4)C2)C3)c(=O)c2ccccc21` returned a Ki on Cannabinoid receptor 2 [1] of 50.6 nM. In addition, the Activity amounted to 87.2% at Cannabinoid receptor 2 [2] and 155% on Cannabinoid receptor 2 [4].

On to `CC12CC3CC(C)(C1)CC(NC(=O)c1cn(CCN4CCOCC4)c4ccccc4c1=O)(C3)C2`, for which, on Cannabinoid receptor 2 [1], the Ki was determined as 221 nM. The Activity at Cannabinoid receptor 2 [2] stood at 95.6%; on Cannabinoid receptor 2 [4] it was 141%.

In turn, `CC12CC3CC(C)(C1)CC(NC(=O)c1cn(CCCc4ccccc4)c4ccccc4c1=O)(C3)C2` returned a Ki on Cannabinoid receptor 2 [1] of 160 nM. Also, the figures for the Activity at Cannabinoid receptor 2 [2] and on Cannabinoid receptor 2 [4] were 101% and 98.8%, respectively.

With `CCCCCn1cc(NC(=O)c2cccc3ccccc23)c(=O)c2ccccc21`, the Ki on Cannabinoid receptor 2 [1] was found to be 265 nM. The Activity on Cannabinoid receptor 2 [2] was 97.4%; on Cannabinoid receptor 2 [4] it was 139%.

Regarding `CCCCCn1cc(C(=O)NC23CC4CC(C)(CC(C)(C4)C2)C3)c(=O)c2ccc(Cl)cc21`, on Cannabinoid receptor 2 [1], the Ki is 5.3 nM. In addition, the Activity is 106% on Cannabinoid receptor 2 [2] and 51.6% on Cannabinoid receptor 2 [4].
